ChEMBL document CHEMBL4219174, “Synthesis and evaluation of 2,9-disubstituted 8-phenylthio/phenylsulfinyl-9H-purine as new EGFR inhibitors” (Bioorg Med Chem, 2018)
Calls of active or inactive are those of the source. No cut-off for these calls is given here.

How the values were obtained:
[1] = tested on: HCC827; test: Antiproliferative activity against human HCC827 cells after 72 hrs by MTT assay; format: functional, cell-based; conditions: HCC827, 72 h
[2] = target: Epidermal growth factor receptor (Homo sapiens, UniProt P00533, C797S/L858R/T790M); test: Inhibition of EGFR L858R/T790M/C797S triple mutant (unknown origin) using poly (Glu, Tyr) as substrate after 40 mins by kinase-glo plus luminescence assay
Chain of Epidermal growth factor receptor (Homo sapiens, UniProt P00533, C797S/L858R/T790M) (P00533 25-1210 T790M/C797S/L858R limits assumed): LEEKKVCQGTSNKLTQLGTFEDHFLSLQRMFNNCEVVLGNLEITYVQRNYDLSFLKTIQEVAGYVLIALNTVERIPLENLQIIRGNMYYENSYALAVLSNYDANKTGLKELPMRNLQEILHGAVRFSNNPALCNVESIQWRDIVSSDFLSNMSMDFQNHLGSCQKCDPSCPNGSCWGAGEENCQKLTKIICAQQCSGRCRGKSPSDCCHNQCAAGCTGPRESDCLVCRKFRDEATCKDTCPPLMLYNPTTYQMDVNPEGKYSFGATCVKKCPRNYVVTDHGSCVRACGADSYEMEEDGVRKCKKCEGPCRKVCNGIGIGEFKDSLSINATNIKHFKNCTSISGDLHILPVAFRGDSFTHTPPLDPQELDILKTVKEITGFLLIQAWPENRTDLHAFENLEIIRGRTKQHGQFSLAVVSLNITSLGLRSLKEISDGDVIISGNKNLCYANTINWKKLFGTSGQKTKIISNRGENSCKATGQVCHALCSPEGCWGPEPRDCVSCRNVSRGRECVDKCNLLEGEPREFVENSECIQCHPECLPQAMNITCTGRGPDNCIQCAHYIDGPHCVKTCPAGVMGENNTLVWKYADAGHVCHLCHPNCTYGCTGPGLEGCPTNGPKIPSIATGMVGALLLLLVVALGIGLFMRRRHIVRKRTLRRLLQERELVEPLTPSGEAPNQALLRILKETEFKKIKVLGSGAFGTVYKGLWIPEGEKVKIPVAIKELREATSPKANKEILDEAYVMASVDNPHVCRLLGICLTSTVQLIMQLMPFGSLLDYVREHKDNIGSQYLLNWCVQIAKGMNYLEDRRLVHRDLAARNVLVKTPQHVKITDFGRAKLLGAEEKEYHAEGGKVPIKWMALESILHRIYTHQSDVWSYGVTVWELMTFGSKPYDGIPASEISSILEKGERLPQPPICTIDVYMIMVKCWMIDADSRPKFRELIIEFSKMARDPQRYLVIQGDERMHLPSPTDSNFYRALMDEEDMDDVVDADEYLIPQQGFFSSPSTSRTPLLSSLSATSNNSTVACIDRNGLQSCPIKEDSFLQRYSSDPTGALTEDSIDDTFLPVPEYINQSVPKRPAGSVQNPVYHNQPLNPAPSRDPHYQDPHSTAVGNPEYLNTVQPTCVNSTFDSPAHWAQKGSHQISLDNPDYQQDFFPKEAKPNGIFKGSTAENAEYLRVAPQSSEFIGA

[3] = tested on: A549; test: Antiproliferative activity against human A549 cells after 72 hrs by MTT assay; format: functional, cell-based; conditions: A549, 72 h
[4] = target: T1, Epidermal growth factor receptor (Homo sapiens, UniProt P00533); test: Inhibition of wild type EGFR (unknown origin) using poly (Glu, Tyr) as substrate after 40 mins by kinase-glo plus luminescence assay
T1 sequence (P00533 whole entry): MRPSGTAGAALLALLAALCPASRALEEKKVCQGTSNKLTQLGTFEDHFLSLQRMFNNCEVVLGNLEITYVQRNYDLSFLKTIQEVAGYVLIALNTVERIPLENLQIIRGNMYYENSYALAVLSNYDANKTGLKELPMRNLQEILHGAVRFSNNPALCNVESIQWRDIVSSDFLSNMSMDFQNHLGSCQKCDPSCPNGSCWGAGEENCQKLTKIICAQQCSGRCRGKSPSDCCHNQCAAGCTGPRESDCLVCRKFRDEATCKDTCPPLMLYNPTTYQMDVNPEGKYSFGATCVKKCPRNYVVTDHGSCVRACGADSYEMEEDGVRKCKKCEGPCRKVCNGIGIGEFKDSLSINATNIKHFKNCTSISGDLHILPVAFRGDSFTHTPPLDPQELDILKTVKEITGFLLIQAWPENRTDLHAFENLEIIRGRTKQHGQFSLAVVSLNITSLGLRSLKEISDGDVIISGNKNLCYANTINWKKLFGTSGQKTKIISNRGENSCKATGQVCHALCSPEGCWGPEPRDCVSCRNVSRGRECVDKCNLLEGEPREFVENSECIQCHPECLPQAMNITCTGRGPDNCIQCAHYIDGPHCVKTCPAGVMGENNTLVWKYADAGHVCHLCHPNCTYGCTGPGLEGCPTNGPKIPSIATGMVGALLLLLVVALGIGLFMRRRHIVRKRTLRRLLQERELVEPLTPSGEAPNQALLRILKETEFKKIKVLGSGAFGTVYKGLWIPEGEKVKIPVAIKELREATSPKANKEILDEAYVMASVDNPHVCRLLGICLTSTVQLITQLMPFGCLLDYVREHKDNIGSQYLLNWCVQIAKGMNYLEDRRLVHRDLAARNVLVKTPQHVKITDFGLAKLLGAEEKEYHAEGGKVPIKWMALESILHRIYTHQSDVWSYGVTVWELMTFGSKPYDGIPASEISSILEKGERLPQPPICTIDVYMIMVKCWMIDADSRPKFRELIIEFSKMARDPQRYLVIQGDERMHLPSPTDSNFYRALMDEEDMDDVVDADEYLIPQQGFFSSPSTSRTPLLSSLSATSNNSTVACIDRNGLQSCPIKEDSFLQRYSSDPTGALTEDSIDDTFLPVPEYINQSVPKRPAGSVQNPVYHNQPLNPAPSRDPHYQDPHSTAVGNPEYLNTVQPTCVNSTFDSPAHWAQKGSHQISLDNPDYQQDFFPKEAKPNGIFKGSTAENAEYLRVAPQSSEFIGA

[5] = tested on: HCC827; test: Antiproliferative activity against human HCC827 cells at 1 uM after 72 hrs by MTT assay relative to control; format: functional; conditions: for Emax at 1 µM: Homo sapiens, HCC827, 72 h
Summary of the method: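 Human lung carcinoma HCC827 cells (EGFR Del E746-A750) were tested by MTT colorimetric assay, with gefitinib and AZD9291 as positive controls. The read-out was percent growth inhibition at a single fixed concentration.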

[6] = tested on: NCI-H1975; test: Antiproliferative activity against human NCI-H1975 cells after 72 hrs by MTT assay; format: functional, cell-based; conditions: NCI-H1975, 72 h
[7] = target: T1, Epidermal growth factor receptor; test: Inhibition of EGFR auto-phosphorylation in human HCC827 cells after 8 hrs by Western blot analysis; format: cell-based
[8] = target: Epidermal growth factor receptor (Homo sapiens, UniProt P00533, L858R/T790M); test: Inhibition of EGFR L858R/T790M double mutant (unknown origin) using poly (Glu, Tyr) as substrate after 40 mins by kinase-glo plus luminescence assay
Chain of Epidermal growth factor receptor (Homo sapiens, UniProt P00533, L858R/T790M) (P00533 25-1210 T790M/L858R limits assumed): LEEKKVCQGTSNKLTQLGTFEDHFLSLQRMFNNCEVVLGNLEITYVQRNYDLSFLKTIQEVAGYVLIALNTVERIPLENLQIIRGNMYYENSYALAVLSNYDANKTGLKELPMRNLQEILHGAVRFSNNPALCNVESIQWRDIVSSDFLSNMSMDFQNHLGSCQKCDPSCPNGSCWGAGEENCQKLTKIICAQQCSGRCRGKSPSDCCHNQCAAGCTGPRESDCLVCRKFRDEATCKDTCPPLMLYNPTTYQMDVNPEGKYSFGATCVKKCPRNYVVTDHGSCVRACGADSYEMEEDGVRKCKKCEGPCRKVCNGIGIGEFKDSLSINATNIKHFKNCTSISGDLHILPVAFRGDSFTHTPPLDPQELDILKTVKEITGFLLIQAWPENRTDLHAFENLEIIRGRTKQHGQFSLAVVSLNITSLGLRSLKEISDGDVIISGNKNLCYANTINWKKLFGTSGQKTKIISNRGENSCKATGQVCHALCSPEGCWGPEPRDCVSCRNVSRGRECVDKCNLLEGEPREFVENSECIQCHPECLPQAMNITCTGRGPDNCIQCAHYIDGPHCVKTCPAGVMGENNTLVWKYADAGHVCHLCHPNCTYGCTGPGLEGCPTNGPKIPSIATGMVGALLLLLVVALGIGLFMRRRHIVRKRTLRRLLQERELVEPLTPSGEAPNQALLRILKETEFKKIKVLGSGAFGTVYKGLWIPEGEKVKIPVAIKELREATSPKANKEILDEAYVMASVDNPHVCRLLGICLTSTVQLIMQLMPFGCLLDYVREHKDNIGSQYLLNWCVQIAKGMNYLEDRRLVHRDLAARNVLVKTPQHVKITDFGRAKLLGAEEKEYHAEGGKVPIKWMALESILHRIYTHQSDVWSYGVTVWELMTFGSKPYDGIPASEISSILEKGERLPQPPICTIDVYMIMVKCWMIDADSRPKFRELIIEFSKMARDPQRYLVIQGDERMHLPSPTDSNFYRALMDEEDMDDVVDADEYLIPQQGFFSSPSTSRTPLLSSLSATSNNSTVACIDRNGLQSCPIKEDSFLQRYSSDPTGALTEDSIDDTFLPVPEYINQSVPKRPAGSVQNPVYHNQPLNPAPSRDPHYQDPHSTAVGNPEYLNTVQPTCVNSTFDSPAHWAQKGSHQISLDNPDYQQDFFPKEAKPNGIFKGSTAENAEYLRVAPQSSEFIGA

[9] = Selectivity ratio of IC50 for human A549 cells to IC50 for human HCC827 cells; format: functional
[10] = tested on: HCC827; test: Anti-tumor activity against human HCC827 cells xenografted in nude Balb/c mouse assessed as tumor growth inhibition at 5 mg/kg, po administered once daily for 20 days measured once in three days till day 21; format: functional, organism-based
Summary of the method: (§1)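 HCC827 (EGFR Del E746-A750) xenografts in nude mice, n = 6 per group. Oral dosing at 1 or 5 mg/kg once daily for 20 days, compared against a vehicle group. Read-outs were tumor growth curves and body weight over the treatment period, plus final tumor weight after 20 days. Significance was tested vs vehicle.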

[11] = Selectivity ratio of IC50 for human NCI-H1975 cells to IC50 for human HCC827 cells; format: functional
[12] = tested on: Mus musculus; test: Toxicity in nude Balb/c mouse xenografted with human HCC827 cells assessed as increase in body weight at 5 mg/kg, po administered once daily for 20 days measured every day till day 21; format: organism-based; conditions: in vivo, 480 h; summary of the method: as §1

SMILES	IC50 [1] [µM]	IC50 [3] [µM]	IC50 [6] [µM]	other results
CN1CCN(c2ccc(Nc3ncc4nc(SCc5cccnc5)n(C5CCOCC5)c4n3)cc2)CC1	0.5			
CN(C)C1CCN(c2ccc(Nc3ncc4nc(Sc5ccccc5)n(C5CCOCC5)c4n3)cc2)CC1	0.0294	> 10	4.99	IC50 [2]: 0.331 µM; IC50 [4]: 0.0016 µM; Emax at 1 µM [5]: 81%; inhibition [7]: Dose-dependent effect; IC50 [8]: 0.104 µM; Ratio IC50 [9]: >340; TGI [10]: Active; Ratio IC50 [11]: 170; Activity [12]: Non-Toxic
CN(C)CCN(C)c1ccc(Nc2ncc3nc([S+]([O-])c4ccccc4)n(C4CCOCC4)c3n2)cc1 (stereo not drawn)	1.33			
CN1CCN(c2ccc(Nc3ncc4nc(Sc5ccccc5)n(C5CC5)c4n3)cc2)CC1	0.304			
CN(C)CCOc1ccc(Nc2ncc3nc(Sc4ccc(F)cc4)n(C4CCOCC4)c3n2)cc1	0.0478	4.85	6.26	IC50 [2]: 0.114 µM; IC50 [4]: 0.0025 µM; IC50 [8]: 0.189 µM; Ratio IC50 [9]: 101; Ratio IC50 [11]: 131
CN1CCN(c2ccc(Nc3ncc4nc(Sc5ccccc5)n(C5CCCC5)c4n3)cc2)CC1	0.0512	0.237	5.58	Ratio IC50 [9]: 5; Ratio IC50 [11]: 109
CN1CCN(c2ccc(Nc3ncc4nc([S+]([O-])c5ccccc5)n(CC5CC5)c4n3)cc2)CC1 (stereo not drawn)	0.838			
CN1CCN(c2ccc(Nc3ncc4nc([S+]([O-])c5ccccc5)n(C5CCOCC5)c4n3)cc2)CC1 (stereo not drawn)	0.411			
CN1CCN(c2ccc(Nc3ncc4nc(Sc5ccccc5)n(CC5CC5)c4n3)cc2)CC1	0.66			
CN(C)CCOc1ccc(Nc2ncc3nc(Sc4cccc(F)c4)n(C4CCOCC4)c3n2)cc1	0.0514	3.36	2.77	IC50 [2]: 0.805 µM; Ratio IC50 [9]: 65; Ratio IC50 [11]: 54
CN1CCC(Oc2ccc(Nc3ncc4nc(Sc5ccccc5)n(C5CCOCC5)c4n3)cc2)CC1	0.14			
CN1CCN(c2ccc(Nc3ncc4nc(SCc5ccccc5)n(C5CCOCC5)c4n3)cc2)CC1	0.106			
CN(C)CCOc1ccc(Nc2ncc3nc([S+]([O-])c4ccccc4)n(C4CCOCC4)c3n2)cc1 (stereo not drawn)	0.0503	> 10	> 10	Ratio IC50 [9]: >198; Ratio IC50 [11]: >198
CN1CCN(c2ccc(Nc3ncc4nc([S+]([O-])c5ccccc5)n(C5CC5)c4n3)cc2)CC1 (stereo not drawn)	1.63			
CN1CCN(c2ccc(Nc3ncc4nc(SCc5cccnc5)n(C5CC5)c4n3)cc2)CC1	8.83			
CN1CCN(c2ccc(Nc3ncc4nc(Sc5ccccc5)n([C@H]5CC[C@H](O)CC5)c4n3)cc2)CC1	0.0426 to 0.0479	0.426	1.32	IC50 [2]: 0.529 µM; Ratio IC50 [9]: 10; Ratio IC50 [11]: 31
CN(C)CCN(C)c1ccc(Nc2ncc3nc(Sc4ccccc4)n(C4CCOCC4)c3n2)cc1	0.499			

SMILES	IC50 [1] [µM]	IC50 [3] [µM]	IC50 [6] [µM]	other results
CN1CCN(c2ccc(Nc3ncc4nc([S+]([O-])c5ccccc5)n(C5CCCC5)c4n3)cc2)CC1 (stereo not drawn)	0.0647	> 10	5.11	Ratio IC50 [9]: >154; Ratio IC50 [11]: 79
CN(C)CCOc1ccc(Nc2ncc3nc([S+]([O-])c4cccc(F)c4)n(C4CCOCC4)c3n2)cc1 (stereo not drawn)	0.359			
CC(C)n1c(Sc2ccccc2)nc2cnc(Nc3ccc(N4CCN(C)CC4)cc3)nc21	0.29			
CN1CCN(c2ccc(Nc3ncc4nc(Nc5ccccc5)n(C5CCCC5)c4n3)cc2)CC1	0.0359			Emax at 1 µM [5]: 70%
CN1CCN(c2ccc(Nc3ncc4nc([S+]([O-])Cc5ccccc5)n(C5CCOCC5)c4n3)cc2)CC1 (stereo not drawn)	0.433			
CN(C)C1CCN(c2ccc(Nc3ncc4nc([S+]([O-])c5ccccc5)n(C5CCOCC5)c4n3)cc2)CC1 (stereo not drawn)	1.29			
CN(C)CCOc1ccc(Nc2ncc3nc([S+]([O-])c4ccc(F)cc4)n(C4CCOCC4)c3n2)cc1 (stereo not drawn)	0.553			
CN1CCN(c2ccc(Nc3ncc4nc([S+]([O-])Cc5cccnc5)n(C5CCCC5)c4n3)cc2)CC1 (stereo not drawn)	2.35			
C=CC(=O)Nc1cc(Nc2nccc(-c3cn(C)c4ccccc34)n2)c(OC)cc1N(C)CCN(C)C [OSIMERTINIB]	0.0254 to 0.0431	0.486	[…]	Emax [5]: 73%
CN1CCN(c2ccc(Nc3ncc4nc(Sc5ccccc5)n(C5CCOCC5)c4n3)cc2)CC1	0.0426	2.94	2.26	IC50 [2]: 0.892 µM; Ratio IC50 [9]: 69; Ratio IC50 [11]: 53
CN(C)CCOc1ccc(Nc2ncc3nc(Sc4ccccc4)n(C4CCOCC4)c3n2)cc1	0.0443	> 10	9.61	IC50 [2]: 0.556 µM; Emax at 1 µM [5]: 78%; Ratio IC50 [9]: >226; Ratio IC50 [11]: 217
CN1CCN(c2ccc(Nc3ncc4nc(SCc5cccnc5)n(C5CCCC5)c4n3)cc2)CC1	0.517			
CN1CCC(Oc2ccc(Nc3ncc4nc([S+]([O-])c5ccccc5)n(C5CCOCC5)c4n3)cc2)CC1 (stereo not drawn)	0.853			
CN1CCN(c2ccc(Nc3ncc4nc([S+]([O-])c5ccccc5)n([C@H]5CC[C@H](O)CC5)c4n3)cc2)CC1 (stereo partly drawn)	0.268			
CC(C)n1c([S+]([O-])c2ccccc2)nc2cnc(Nc3ccc(N4CCN(C)CC4)cc3)nc21 (stereo not drawn)	0.214			
CN1CCN(c2ccc(Nc3ncc4nc([S+]([O-])Cc5cccnc5)n(C5CCOCC5)c4n3)cc2)CC1 (stereo not drawn)	> 10			
